From ChEMBL document CHEMBL4406806, “Design, Synthesis, and Characterization of Ogerin-Based Positive Allosteric Modulators for G Protein-Coupled Receptor 68 (GPR68)” (J Med Chem, 2019)

Assays:
Type in all cases: functional, cell-based
[1] = molecular target: G-protein coupled receptor 68 (Homo sapiens) (UniProt Q15743); experiment: (§1) Positive allosteric modulation of human GPR68 expressed in HEK293T cells co-expressing Gs assessed as stimulation of proton-mediated cAMP production by measuring allosteric affinity cooperativity in HBSS buffer containing pH 6.8 to 8.2 HEPES/pH 8.3 to 8.6 TAPS measured after 20 to 30 mins in presence of PDE inhibitor Ro 20-1724 by luciferase-glo reporter gene assay
Chain of G-protein coupled receptor 68 (Homo sapiens) (Q15743 whole entry): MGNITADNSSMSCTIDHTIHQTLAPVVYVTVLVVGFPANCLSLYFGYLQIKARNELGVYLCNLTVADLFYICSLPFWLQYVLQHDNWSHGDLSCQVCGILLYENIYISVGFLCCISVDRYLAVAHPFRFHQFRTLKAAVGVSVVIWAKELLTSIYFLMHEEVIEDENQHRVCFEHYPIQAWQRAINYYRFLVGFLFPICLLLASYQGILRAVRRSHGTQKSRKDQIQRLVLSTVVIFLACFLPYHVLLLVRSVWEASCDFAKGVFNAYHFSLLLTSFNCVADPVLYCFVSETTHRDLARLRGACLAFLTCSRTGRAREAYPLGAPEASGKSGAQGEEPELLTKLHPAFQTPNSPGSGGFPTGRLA
Procedure, shortened: (§2)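 Transient co-transfection of HEK293T with receptor and GloSensor plasmids using PEI, overnight, then replated in DMEM + 1% dFBS for 6–24 h. Luciferin 3.5 mM loaded for 1 h at 37 °C in HBSS/20 mM TAPS, pH 8.40. Proton series: Ca/Mg-free HBSS with MES (pH 5.60–6.70), HEPES (6.80–8.20) or TAPS (8.30–8.60), plus 10 μM Ro 20-1724. BSA 1 mg/mL added where solubility required. Luminescence read at 20–30 min. At least six 16-point proton curves across modulator concentrations, quadruplicate, ≥3 independent assays.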

[2] = molecular target: G-protein coupled receptor 68 (Homo sapiens) (UniProt Q15743); experiment: as §1, with “efficacy” for “allosteric affinity”; procedure, shortened: as §2
[3] = molecular target: G-protein coupled receptor 68 (Homo sapiens) (UniProt Q15743); experiment: as §1, with “index” for “affinity cooperativity”; procedure, shortened: as §2

## Nc1nc(NCCCCc2ccccc2)nc(-c2cc(Cl)ccc2CO)n1
[1]
  log(activity): 1.09
[2]
  log(activity): 0.06
[3]
  Activity index: 6.14

## Cc1ccccc1CNc1nc(N)nc(-c2ccccc2CO)n1
[1]
  log(activity): 0.54
[2]
  log(activity): 0.33
[3]
  Activity index: 5.57

## Nc1nc(NCc2ccc(OC3CC3)cc2)nc(-c2ccccc2CO)n1
[1]
  log(activity): 0.67
[2]
  log(activity): 0.04
[3]
  Activity index: 5.77

## Nc1nc(NCc2cccc(Cl)c2)nc(-c2ccccc2CO)n1
[1]
  log(activity): 0.48
[2]
  log(activity): 0.46
[3]
  Activity index: 5.9

## Nc1nc(NCCCCc2ccc(Oc3ccccc3)cc2)nc(-c2ccccc2CO)n1
[1]
  log(activity): 1.03
[2]
  log(activity): 0.09
[3]
  Activity index: 5.94

## CCNc1nc(NCc2ccccc2)nc(-c2ccccc2CO)n1
[1]
  log(activity): 0.47
[2]
  log(activity): 0.25
[3]
  Activity index: 5.34

## Nc1nc(NCc2ccc(C(F)(F)F)cc2)nc(-c2ccccc2CO)n1
[1]
  log(activity): 0.78
[2]
  log(activity): 0.3
[3]
  Activity index: 6.1

## COc1ccccc1CNc1nc(N)nc(-c2ccccc2CO)n1
[1]
  log(activity): 0.98
[2]
  log(activity): 0.06
[3]
  Activity index: 5.03

## Nc1nc(NCCc2ccccc2)nc(-c2ccccc2CO)n1
[1]
  log(activity): 0.88
[2]
  log(activity): 0.24
[3]
  Activity index: 5.62

## Nc1nc(NCc2ccccc2)nc(-c2ccc(F)cc2CO)n1
[1]
  log(activity): 0.64
[2]
  log(activity): 0.24
[3]
  Activity index: 5.46

## Nc1nc(NCc2ccccc2)nc(-c2c(F)cccc2CO)n1
[1]
  log(activity): 1.15
[2]
  log(activity): 0.35
[3]
  Activity index: 5.19

## COc1cccc(CNc2nc(N)nc(-c3ccccc3CO)n2)c1
[1]
  log(activity): 0.89
[2]
  log(activity): 0.23
[3]
  Activity index: 5.22

## Nc1nc(NCCCc2ccccc2)nc(-c2ccccc2CO)n1
[1]
  log(activity): 0.81
[2]
  log(activity): 0.08
[3]
  Activity index: 6.11

## Nc1nc(NCc2ccc(F)cc2)nc(-c2c(F)cccc2CO)n1
[1]
  log(activity): 1.01
[2]
  log(activity): 0.09
[3]
  Activity index: 5.55

## CCOc1ccc(CNc2nc(N)nc(-c3ccccc3CO)n2)cc1
[1]
  log(activity): 0.81
[2]
  log(activity): -0.01
[3]
  Activity index: 5.57

## Nc1nc(NCc2ccccc2Cl)nc(-c2ccccc2CO)n1
[1]
  log(activity): 0.64
[2]
  log(activity): 0.23
[3]
  Activity index: 5.94

## Nc1nc(NCc2cccc(F)c2)nc(-c2ccccc2CO)n1
[1]
  log(activity): 0.7
[2]
  log(activity): 0.33
[3]
  Activity index: 5.55

## Nc1nc(NCCc2ccc(Oc3ccccc3)cc2)nc(-c2ccccc2CO)n1
[1]
  log(activity): 0.83
[2]
  log(activity): 0.03
[3]
  Activity index: 5.9

## Cc1cccc(CNc2nc(N)nc(-c3c(F)cccc3CO)n2)c1
[1]
  log(activity): 0.84
[2]
  log(activity): 0.14
[3]
  Activity index: 5.42

## CC(C)Oc1ccc(CNc2nc(N)nc(-c3ccccc3CO)n2)cc1
[1]
  log(activity): 0.53
[2]
  log(activity): 0.17
[3]
  Activity index: 5.69

## Nc1nc(NCc2ccccc2F)nc(-c2c(F)cccc2CO)n1
[1]
  log(activity): 1.09
[2]
  log(activity): 0.09
[3]
  Activity index: 5.4

## NCc1ccccc1-c1nc(N)nc(NCc2ccccc2)n1
[1]
  log(activity): 0.86
[2]
  log(activity): 0.3
[3]
  Activity index: 5.01

## Nc1nc(NCCCCc2ccccc2)nc(-c2c(F)cccc2CO)n1
[1]
  log(activity): 1.24
[2]
  log(activity): 0.06
[3]
  Activity index: 5.34

## Nc1nc(NCc2ccccc2)nc(-c2ccc(Cl)cc2CO)n1
[1]
  log(activity): 1.01
[2]
  log(activity): 0.11
[3]
  Activity index: 5.87

## Nc1nc(NCc2ccccc2)nc(-c2c(Cl)cccc2CO)n1
[1]
  log(activity): 1.25
[2]
  log(activity): -0.12
[3]
  Activity index: 5.56

## Nc1nc(NCCc2ccc(Oc3ccccc3)cc2)nc(-c2c(F)cccc2CO)n1
[1]
  log(activity): 1.14
[2]
  log(activity): -0.06
[3]
  Activity index: 6.14

## Nc1nc(NCc2ccc(Oc3ccccc3)cc2)nc(-c2ccccc2CO)n1
[1]
  log(activity): 0.95
[2]
  log(activity): 0
[3]
  Activity index: 6.14

## COc1ccc(-c2nc(N)nc(NCc3ccccc3)n2)c(CO)c1
[1]
  log(activity): 0.46
[2]
  log(activity): 0.14
[3]
  Activity index: 4.97

## Nc1nc(NCc2cccc(C(F)(F)F)c2)nc(-c2ccccc2CO)n1
[1]
  log(activity): 0.64
[2]
  log(activity): 0.32
[3]
  Activity index: 6.07

## CC(C)Oc1ccc(-c2nc(N)nc(NCc3ccccc3)n2)c(CO)c1
[1]
  log(activity): 0.56
[2]
  log(activity): 0.27
[3]
  Activity index: 5.74

## Nc1nc(NCc2ccccc2)nc(-c2cc(Cl)ccc2CO)n1
[1]
  log(activity): 1.2
[2]
  log(activity): 0.09
[3]
  Activity index: 5.78

## Nc1nc(NCCCc2ccccc2)nc(-c2c(F)cccc2CO)n1
[1]
  log(activity): 1.19
[2]
  log(activity): 0.02
[3]
  Activity index: 5.67

## Nc1nc(NCCCc2ccc(Oc3ccccc3)cc2)nc(-c2ccccc2CO)n1
[1]
  log(activity): 1.19
[2]
  log(activity): -0.01
[3]
  Activity index: 5.84

## CCOc1ccc(-c2nc(N)nc(NCc3ccccc3)n2)c(CO)c1
[1]
  log(activity): 0.87
[2]
  log(activity): 0.1
[3]
  Activity index: 5.34

## COc1ccc(CO)c(-c2nc(N)nc(NCc3ccccc3)n2)c1
[1]
  log(activity): 0.61
[2]
  log(activity): 0.18
[3]
  Activity index: 4.77

## Nc1nc(NCc2ccccc2)nc(-c2cccc(F)c2CO)n1
[1]
  log(activity): 0.59
[2]
  log(activity): 0.27
[3]
  Activity index: 4.86

## Nc1nc(NCc2ccccc2F)nc(-c2ccccc2CO)n1
[1]
  log(activity): 0.98
[2]
  log(activity): 0.31
[3]
  Activity index: 5.56

## Cc1ccc(CNc2nc(N)nc(-c3ccccc3CO)n2)cc1
[1]
  log(activity): 0.9
[2]
  log(activity): 0.32
[3]
  Activity index: 5.6

## Nc1nc(NCCc2ccc(Oc3ccccc3)cc2)nc(-c2cc(Cl)ccc2CO)n1
[1]
  log(activity): 1.39
[2]
  log(activity): -0.04
[3]
  Activity index: 5.87

## COc1cccc(-c2nc(N)nc(NCc3ccccc3)n2)c1CO
[1]
  log(activity): 0.4
[2]
  log(activity): 0.3
[3]
  Activity index: 4.86

## COc1ccccc1CNc1nc(N)nc(-c2c(F)cccc2CO)n1
[1]
  log(activity): 1.12
[2]
  log(activity): -0.12
[3]
  Activity index: 5.11

## Nc1nc(NCc2ccc(F)cc2)nc(-c2ccccc2CO)n1
[1]
  log(activity): 1.09
[2]
  log(activity): 0.36
[3]
  Activity index: 5.42

## Nc1nc(NCc2ccccc2C(F)(F)F)nc(-c2ccccc2CO)n1
[1]
  log(activity): 0.6
[2]
  log(activity): 0.31
[3]
  Activity index: 5.96

## COc1ccc(CNc2nc(N)nc(-c3ccccc3CO)n2)cc1
[1]
  log(activity): 0.78
[2]
  log(activity): 0.49
[3]
  Activity index: 4.61

## Nc1nc(NCc2ccc(Oc3ccccc3)cc2)nc(-c2cc(Cl)ccc2CO)n1
[1]
  log(activity): 1.05
[2]
  log(activity): 0.03
[3]
  Activity index: 5.78

## Nc1nc(NCCCc2ccc(Oc3ccccc3)cc2)nc(-c2c(F)cccc2CO)n1
[1]
  log(activity): 1.15
[2]
  log(activity): 0.01
[3]
  Activity index: 6.1

## Nc1nc(NCCc2ccccc2)nc(-c2c(F)cccc2CO)n1
[1]
  log(activity): 1.06
[2]
  log(activity): 0.03
[3]
  Activity index: 6.13

## Nc1nc(NCc2ccccc2)nc(-c2cc(F)ccc2CO)n1
[1]
  log(activity): 0.91
[2]
  log(activity): 0.2
[3]
  Activity index: 5.69

## CNc1nc(NCc2ccccc2)nc(-c2ccccc2CO)n1
[1]
  log(activity): 0.48
[2]
  log(activity): 0.37
[3]
  Activity index: 5.36

## Cc1cccc(CNc2nc(N)nc(-c3ccccc3CO)n2)c1
[1]
  log(activity): 0.92
[2]
  log(activity): 0.25
[3]
  Activity index: 5.57

## Nc1nc(Nc2ccccc2)nc(-c2ccccc2CO)n1
[1]
  log(activity): 0.72
[2]
  log(activity): 0.4
[3]
  Activity index: 5.04
